The values below come from ChEMBL document CHEMBL1129074, “Inhibitors of human immunodeficiency virus type 1 derived from gp41 transmembrane protein: structure--activity studies” (J Med Chem, 1996).

Square brackets hold non-standard residues; d marks the D form. Peptide text beside a SMILES is read from it. Ahx = NCCCCCC(=O)O

For assay [1], the system named is MT4. The experiment in a line: Inhibitory potency of gp41 fragment against HIV-1 induced cytopathic effect in MT-4 cell assay at 20 uM. The assay is classed as functional, Homo sapiens. To be noted: for inhibition at 20 µM: Homo sapiens, MT4. Summed up:
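MT4 cells (exponential growth) at 5×10^5 cells/mL infected with HIV-1 IIIB (100× TCID50) for 1 h at 37 °C, diluted 6-fold, added to serially diluted peptide in RPMI 1640/FCS medium; mock-infected controls. After 5 days at 37 °C, 5% CO2, cells lysed with Nonidet-40 and DNA content read by propidium iodide. Inhibition = restoration of infected-cell growth relative to uninfected controls; cytotoxicity measured in parallel.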

Assay [2] has as its system MT4. The assay can be described thus: Inhibitory potency of gp41 fragment against HIV-1 induced cytopathic effect in MT-4 cell assay at 200 uM. It counts as functional. As to conditions: Homo sapiens.
The subject of assay [3] is MT4. The assay can be described thus: Inhibitory potency of gp41 fragment against HIV-1 induced cytopathic effect in MT-4 cell assay at 100 uM. The assay is classed as functional. As to conditions: Homo sapiens.
For assay [4], the system named is MT4. The experiment in a line: Inhibitory potency of gp41 fragment against HIV-1 induced cytopathic effect in MT-4 cell assay at 5 uM. It counts as functional. As to conditions: Homo sapiens.
Assay [5] deals with MT4. The experiment in a line: Inhibitory potency of gp41 fragment against HIV-1 induced cytopathic effect in MT-4 cell assay at 40 uM. It counts as functional. As to conditions: Homo sapiens.
The subject of assay [6] is MT4. The assay can be described thus: Inhibitory potency of gp41 fragment against HIV-1 induced cytopathic effect in MT-4 cell assay. It counts as functional, cell-based. As to conditions: Homo sapiens.

Take `CC[C@H](C)[C@H](NC(C)=O)C(=O)N[C@@H](CCC(=O)O)C(=O)N[C@@H](C)C(=O)N[C@@H](CCC(N)=O)C(=O)N[C@@H](CCC(N)=O)C(=O)N[C@@H](CC(C)C)C(=O)N[C@@H](CC(C)C)C(=O)N[C@@H](CCC(N)=O)C(=O)N[C@@H](CC(C)C)C(=O)N[C@H](C(=O)N[C@H](C(=O)N[C@@H](Cc1c[nH]c2ccccc12)C(=O)NCC(=O)N[C@H](C(=O)N[C@@H](CCCCN)C(=O)N[C@@H](CCC(N)=O)C(=O)N[C@@H](CC(C)C)C(=O)N[C@@H](CCC(N)=O)C(=O)N[C@@H](C)C(=O)N[C@@H](CCCN=C(N)N)C(=O)N[C@H](C(=O)N[C@@H](CC(C)C)C(=O)N[C@@H](C)C(=O)N[C@H](C(=O)N[C@@H](CCC(=O)O)C(=O)N[C@@H](CCCN=C(N)N)C(=O)N[C@@H](Cc1ccc(O)cc1)C(=O)N[C@@H](CC(C)C)C(=O)N[C@@H](CCCCN)C(=O)N[C@@H](CC(=O)O)C(=O)N[C@@H](CCC(N)=O)C(=O)O)C(C)C)[C@@H](C)CC)[C@@H](C)CC)C(C)C)[C@@H](C)O` (Ac-IEAQQLLQLTVWGIKQLQARILAVERYLKDQ-OH): in the assay with MT4 [1], the inhibition at 20 µM came to 28%.

`CC[C@H](C)[C@H](NC(=O)CNC(=O)[C@H](C)NC(=O)[C@@H](NC(=O)[C@@H](NC(=O)[C@H](C)NC(=O)[C@H](C)NC(=O)[C@H](CC(C)C)NC(=O)[C@H](CC(C)C)NC(=O)[C@H](C)NC(=O)[C@H](CCC(N)=O)NC(=O)[C@H](CCC(N)=O)NC(=O)[C@H](C)NC(=O)[C@H](CCC(=O)O)NC(=O)[C@@H](NC(=O)[C@H](C)NC(=O)[C@H](CCCN=C(N)N)NC(=O)[C@H](CC(C)C)NC(=O)[C@H](CC(C)C)NC(=O)[C@H](CC(N)=O)NC(=O)[C@H](CC(N)=O)NC(C)=O)[C@@H](C)CC)[C@@H](C)O)C(C)C)C(=O)N[C@@H](C)C(=O)N[C@@H](C)C(=O)N[C@@H](CC(C)C)C(=O)N[C@@H](CCC(N)=O)C(=O)N[C@@H](C)C(=O)N[C@@H](CCCN=C(N)N)C(=O)N[C@H](C(=O)N[C@@H](C)C(=O)N[C@@H](C)C(=O)N[C@H](C(=O)N[C@@H](CCC(=O)O)C(=O)N[C@@H](C)C(=O)N[C@@H](Cc1ccc(O)cc1)C(=O)N[C@@H](CC(C)C)C(=O)N[C@@H](C)C(=O)N[C@@H](C)C(=O)N[C@@H](CCC(N)=O)C(=O)O)C(C)C)[C@@H](C)CC` (Ac-NNLLRAIEAQQALLAATVAGIAALQARIAAVEAYLAAQ-OH): 20 µM produced 37% inhibition in the assay with MT4 [1].

Turning to `CC[C@H](C)[C@H](NC(=O)CCCCCNC(=O)CCCCCNC(=O)CCCCCNC(=O)[C@H](CC(C)C)NC(=O)[C@H](CCC(N)=O)NC(=O)[C@H](CC(C)C)NC(=O)[C@H](CC(C)C)NC(=O)[C@H](Cc1c[nH]cn1)NC(=O)[C@H](CCC(N)=O)NC(C)=O)C(=O)N[C@@H](CCCCN)C(=O)N[C@@H](CCC(N)=O)C(=O)N[C@@H](CC(C)C)C(=O)N[C@@H](CCC(N)=O)C(=O)N[C@@H](C)C(=O)N[C@@H](CCCN=C(N)N)C(=O)N[C@H](C(=O)N[C@@H](CC(C)C)C(=O)N[C@@H](C)C(=O)N[C@H](C(=O)N[C@@H](CCC(=O)O)C(=O)O)C(C)C)[C@@H](C)CC` (Ac-QHLLQL[Ahx][Ahx][Ahx]IKQLQARILAVE-OH), in the assay with MT4 [2], the inhibition at 200 µM stood at 0%.

Take `CC[C@H](C)[C@H](NC(=O)[C@H](CCCN=C(N)N)NC(=O)[C@H](C)NC(=O)[C@H](CCC(N)=O)NC(=O)[C@H](CC(C)C)NC(=O)[C@H](CCC(N)=O)NC(=O)[C@H](CCCCN)NC(=O)[C@@H](NC(=O)CNC(=O)[C@H](Cc1c[nH]c2ccccc12)NC(=O)[C@@H](NC(=O)[C@@H](NC(=O)[C@H](CC(C)C)NC(=O)[C@H](CCC(N)=O)NC(C)=O)[C@@H](C)O)C(C)C)[C@@H](C)CC)C(=O)O` (Ac-QLTVWGIKQLQARI-OH): at 100 µM the inhibition with MT4 [3] was 0%.

The compound `CC[C@H](C)[C@H](N)C(=O)N[C@@H](CCCCN)C(=O)N[C@@H](CCC(N)=O)C(=O)N[C@@H](CC(C)C)C(=O)N[C@@H](CCC(N)=O)C(=O)N[C@@H](C)C(=O)N[C@@H](CCCN=C(N)N)C(=O)N[C@H](C(=O)N[C@@H](CC(C)C)C(=O)N[C@@H](C)C(=O)N[C@H](C(=O)N[C@@H](CCC(=O)O)C(=O)N[C@@H](CCCN=C(N)N)C(=O)N[C@@H](Cc1ccc(O)cc1)C(=O)N[C@@H](CC(C)C)C(=O)N[C@@H](CCCCN)C(=O)N[C@@H](CC(=O)O)C(=O)N[C@@H](CCC(N)=O)C(=O)O)C(C)C)[C@@H](C)CC` (H-IKQLQARILAVERYLKDQ-OH) registered an inhibition at 200 µM in the assay on MT4 [2] of 0%.

Take `CC[C@H](C)[C@H](NC(=O)[C@H](CCCN=C(N)N)NC(=O)[C@H](C)NC(=O)[C@H](CCC(N)=O)NC(=O)[C@H](CC(C)C)NC(=O)[C@H](CCC(N)=O)NC(=O)[C@H](CCCCN)NC(=O)[C@@H](NC(=O)CNC(=O)[C@H](Cc1c[nH]c2ccccc12)NC(=O)[C@@H](NC(=O)[C@@H](NC(=O)[C@H](CC(C)C)NC(=O)[C@H](CCC(N)=O)NC(=O)[C@@H](N)CC(C)C)[C@@H](C)O)C(C)C)[C@@H](C)CC)C(=O)O` (H-LQLTVWGIKQLQARI-OH): the inhibition at 100 µM in the assay with MT4 [3] is 21%.

The compound `CC[C@H](C)[C@H](NC(=O)CNC(=O)[C@H](Cc1c[nH]c2ccccc12)NC(=O)[C@@H](NC(=O)[C@@H](NC(=O)[C@H](CC(C)C)NC(=O)[C@H](CCC(N)=O)NC(=O)[C@H](CC(C)C)NC(=O)[C@H](CC(C)C)NC(=O)[C@H](Cc1c[nH]cn1)NC(=O)[C@H](CCC(N)=O)NC(=O)[C@H](CCC(N)=O)NC(=O)[C@H](C)NC(=O)[C@H](CCC(=O)O)NC(=O)[C@@H](NC(=O)[C@H](C)NC(=O)[C@H](CCCN=C(N)N)NC(=O)[C@H](CC(C)C)NC(=O)[C@H](CC(C)C)NC(=O)[C@H](CC(N)=O)NC(=O)[C@@H](N)CC(N)=O)[C@@H](C)CC)[C@@H](C)O)C(C)C)C(=O)N[C@@H](CCCCN)C(=O)N[C@@H](CCC(N)=O)C(=O)N[C@@H](CC(C)C)C(=O)N[C@@H](CCC(N)=O)C(=O)N[C@@H](C)C(=O)N[C@@H](CCCN=C(N)N)C(=O)N[C@H](C(=O)N[C@@H](CC(C)C)C(=O)N[C@@H](C)C(=O)N[C@H](C(=O)N[C@@H](CCC(=O)O)C(=O)O)C(C)C)[C@@H](C)CC` (H-NNLLRAIEAQQHLLQLTVWGIKQLQARILAVE-OH) gave an inhibition at 5 µM in the assay with MT4 [4] of 37%.

`CC[C@H](C)[C@H](NC(=O)[C@H](CCCN=C(N)N)NC(=O)[C@H](C)NC(=O)[C@H](CCC(N)=O)NC(=O)[C@H](CC(C)C)NC(=O)[C@H](CCC(N)=O)NC(=O)[C@H](CCCCN)NC(=O)[C@@H](NC(=O)CNC(=O)[C@H](Cc1c[nH]c2ccccc12)NC(=O)[C@@H](NC(=O)[C@@H](NC(=O)[C@H](CC(C)C)NC(=O)[C@@H](N)CCC(N)=O)[C@@H](C)O)C(C)C)[C@@H](C)CC)C(=O)O` (H-QLTVWGIKQLQARI-OH) returned an inhibition at 100 µM with MT4 [3] of 0%.

As for `CC[C@H](C)[C@H](NC(=O)[C@H](CCCN=C(N)N)NC(=O)[C@H](C)NC(=O)[C@H](CCC(N)=O)NC(=O)[C@H](CC(C)C)NC(=O)[C@H](CCC(N)=O)NC(=O)[C@H](CCCCN)NC(=O)[C@@H](NC(=O)CNC(=O)[C@H](Cc1c[nH]c2ccccc12)NC(=O)[C@@H](NC(=O)[C@@H](NC(=O)[C@H](CC(C)C)NC(=O)[C@H](CCC(N)=O)NC(=O)[C@H](CC(C)C)NC(=O)CCCCCN)[C@@H](C)O)C(C)C)[C@@H](C)CC)C(=O)O` (HELM PEPTIDE1{[NCCCCCC(=O)[*:2]].L.Q.L.T.V.W.G.I.K.Q.L.Q.A.R.I}$$$$V2.0), in the assay on MT4 [5], the inhibition at 40 µM was 33%.

`CC[C@H](C)[C@H](NC(=O)[C@H](CCCN=C(N)N)NC(=O)[C@H](C)NC(=O)[C@H](CCC(N)=O)NC(=O)[C@H](CC(C)C)NC(=O)[C@H](CCC(N)=O)NC(=O)[C@H](CCCCN)NC(=O)[C@@H](NC(=O)CNC(=O)[C@H](Cc1c[nH]c2ccccc12)NC(=O)[C@@H](NC(=O)[C@@H](NC(=O)[C@H](CC(C)C)NC(=O)[C@H](CCC(N)=O)NC(=O)CCCCCN)[C@@H](C)O)C(C)C)[C@@H](C)CC)C(=O)O` (HELM PEPTIDE1{[NCCCCCC(=O)[*:2]].Q.L.T.V.W.G.I.K.Q.L.Q.A.R.I}$$$$V2.0) returned an inhibition at 40 µM with MT4 [5] of 11%.

In turn, `CC[C@H](C)[C@H](NC(=O)[C@H](CCCN=C(N)N)NC(=O)[C@H](C)NC(=O)[C@H](CCC(N)=O)NC(=O)[C@H](CC(C)C)NC(=O)[C@H](CCC(N)=O)NC(=O)CCCCCNC(=O)[C@H](Cc1c[nH]c2ccccc12)NC(=O)[C@@H](NC(=O)[C@@H](NC(=O)[C@H](CC(C)C)NC(=O)[C@H](CCC(N)=O)NC(=O)[C@H](CC(C)C)NC(=O)[C@H](CC(C)C)NC(=O)[C@H](Cc1c[nH]cn1)NC(=O)[C@H](CCC(N)=O)NC(C)=O)[C@@H](C)O)C(C)C)C(=O)N[C@@H](CC(C)C)C(=O)N[C@@H](C)C(=O)N[C@H](C(=O)N[C@@H](CCC(=O)O)C(=O)O)C(C)C` (HELM PEPTIDE1{[ac].Q.H.L.L.Q.L.T.V.W.[O=C(CCCCCN[*:1])[*:2]].Q.L.Q.A.R.I.L.A.V.E}$$$$V2.0) had an IC50 in the assay with MT4 [6] of 40 µM.

In turn, `CCCCCCCCCCCCC(N)C(=O)N[C@H](C(=O)N[C@@H](CCCCN)C(=O)N[C@@H](CCC(N)=O)C(=O)N[C@@H](CC(C)C)C(=O)N[C@@H](CCC(N)=O)C(=O)N[C@@H](C)C(=O)N[C@@H](CCCN=C(N)N)C(=O)N[C@H](C(=O)N[C@@H](CC(C)C)C(=O)N[C@@H](C)C(=O)N[C@H](C(=O)N[C@@H](CCC(=O)O)C(=O)N[C@@H](CCCN=C(N)N)C(=O)N[C@@H](Cc1ccc(O)cc1)C(=O)N[C@@H](CC(C)C)C(=O)N[C@@H](CCCCN)C(=O)N[C@@H](CC(=O)O)C(=O)N[C@@H](CCC(N)=O)C(=O)O)C(C)C)[C@@H](C)CC)[C@@H](C)CC` (stereo in doubt; 21) gave an Inhibition with MT4 [1] of 9%.

In turn, `CCCCCCCCCCCCC(N)C(=O)N[C@H](C(=O)N[C@@H](CCCCN)C(=O)N[C@@H](CCC(N)=O)C(=O)N[C@@H](CC(C)C)C(=O)N[C@@H](CCC(N)=O)C(=O)N[C@@H](C)C(=O)N[C@@H](CCCN=C(N)N)C(=O)N[C@H](C(=O)N[C@@H](CC(C)C)C(=O)N[C@@H](C)C(=O)N[C@H](C(=O)N[C@@H](CCC(=O)O)C(=O)N[C@@H](CCCN=C(N)N)C(=O)N[C@@H](Cc1ccc(O)cc1)C(=O)N[C@@H](CC(C)C)C(=O)N[C@@H](CCCCN)C(=O)N[C@@H](CC(=O)O)C(=O)N[C@@H](CCC(N)=O)C(=O)O)C(C)C)[C@@H](C)CC)[C@@H](C)CC` (stereo in doubt; 22) had an Inhibition with MT4 [1] of 0%.
